Assay results from ChEMBL document CHEMBL1144839, “Cytotoxic bastadin 24 from the Australian sponge Ianthella quadrangulata” (J Nat Prod, 2008).
Values after ≈ are worked out from the molar mass of the structure shown.

Experiments:
Type in all cases: functional, cell-based
[1] = Cytotoxicity against human 529L cells after 4 days by modified propidium iodide monolayer assay; conditions: 96 h
Procedure, shortened: (§1)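 Part of a 36-line human tumor cell panel. Proliferation inhibition was measured over a range of concentrations, and an IC50 was derived for each cell line from its concentration–response.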

[2] = system: OVCAR-3; assay: Cytotoxicity against human OVCAR-3 cells after 4 days by modified propidium iodide monolayer assay; conditions: OVCAR-3, 96 h; procedure, shortened: as §1
[3] = Cytotoxicity against human 393NL cells after 4 days by modified propidium iodide monolayer assay; conditions: 96 h; procedure, shortened: as §1
[4] = Cytotoxicity against human 251L cells after 4 days by modified propidium iodide monolayer assay; conditions: 96 h; procedure, shortened: as §1
[5] = Cytotoxicity against human 394NL cells after 4 days by modified propidium iodide monolayer assay; conditions: 96 h; procedure, shortened: as §1
[6] = system: DU-145; assay: Cytotoxicity against human DU145 cells after 4 days by modified propidium iodide monolayer assay; conditions: DU-145, 96 h; procedure, shortened: as §1
[7] = Cytotoxicity against human 520L cells after 4 days by modified propidium iodide monolayer assay; conditions: 96 h; procedure, shortened: as §1
[8] = system: T-24; assay: Cytotoxicity against human T24 cells after 4 days by modified propidium iodide monolayer assay; conditions: T-24, 96 h; procedure, shortened: as §1
[9] = Cytotoxicity against human 1657L cells after 4 days by modified propidium iodide monolayer assay; conditions: 96 h; procedure, shortened: as §1
[10] = Cytotoxicity against human 1619L cells after 4 days by modified propidium iodide monolayer assay; conditions: 96 h; procedure, shortened: as §1
[11] = Cytotoxicity against human 514L cells after 4 days by modified propidium iodide monolayer assay; conditions: 96 h; procedure, shortened: as §1
[12] = Cytotoxicity against human 276L cells after 4 days by modified propidium iodide monolayer assay; conditions: 96 h; procedure, shortened: as §1
[13] = Cytotoxicity against human 1781L cells after 4 days by modified propidium iodide monolayer assay; conditions: 96 h; procedure, shortened: as §1
[14] = Cytotoxicity against human 1752L cells after 4 days by modified propidium iodide monolayer assay; conditions: 96 h; procedure, shortened: as §1
[15] = system: LNCaP; assay: Cytotoxicity against human LNCAP cells after 4 days by modified propidium iodide monolayer assay; conditions: 96 h; procedure, shortened: as §1
[16] = Cytotoxicity against human 289L cells after 4 days by modified propidium iodide monolayer assay; conditions: 96 h; procedure, shortened: as §1
[17] = Cytotoxicity against human 498NL cells after 4 days by modified propidium iodide monolayer assay; conditions: 96 h; procedure, shortened: as §1
[18] = Cytotoxicity against human 526L cells after 4 days by modified propidium iodide monolayer assay; conditions: 96 h; procedure, shortened: as §1
[19] = system: CWR22R; assay: Cytotoxicity against human 22RV1 cells after 4 days by modified propidium iodide monolayer assay; conditions: 22Rv1, 96 h; procedure, shortened: as §1
[20] = Cytotoxicity against human PC3M cells after 4 days by modified propidium iodide monolayer assay; conditions: PC-3M, 96 h; procedure, shortened: as §1
[21] = system: SF-268; assay: Cytotoxicity against human SF268 cells after 4 days by modified propidium iodide monolayer assay; conditions: SF-268, 96 h; procedure, shortened: as §1
[22] = system: PANC-1; assay: Cytotoxicity against human PANC1 cells after 4 days by modified propidium iodide monolayer assay; conditions: PANC-1, 96 h; procedure, shortened: as §1
[23] = Cytotoxicity against human 1218L cells after 4 days by modified propidium iodide monolayer assay; conditions: 96 h; procedure, shortened: as §1
[24] = Cytotoxicity against human 401NL cells after 4 days by modified propidium iodide monolayer assay; conditions: 96 h; procedure, shortened: as §1
[25] = system: HT-29; assay: Cytotoxicity against human HT29 cells after 4 days by modified propidium iodide monolayer assay; conditions: HT-29, 96 h; procedure, shortened: as §1
[26] = Cytotoxicity against human 1138L cells after 4 days by modified propidium iodide monolayer assay; conditions: 96 h; procedure, shortened: as §1
[27] = Cytotoxicity against human 536L cells after 4 days by modified propidium iodide monolayer assay; conditions: 96 h; procedure, shortened: as §1
[28] = system: HCT-116; assay: Cytotoxicity against human HCT116 cells after 4 days by modified propidium iodide monolayer assay; conditions: HCT-116, 96 h; procedure, shortened: as §1
[29] = system: NCI-H460; assay: Cytotoxicity against human H460 cells after 4 days by modified propidium iodide monolayer assay; conditions: NCI-H460, 96 h; procedure, shortened: as §1
[30] = Cytotoxicity against human 629L cells after 4 days by modified propidium iodide monolayer assay; conditions: 96 h; procedure, shortened: as §1
[31] = Cytotoxicity against human 944L cells after 4 days by modified propidium iodide monolayer assay; conditions: 96 h; procedure, shortened: as §1
[32] = Cytotoxicity against human 1121L cells after 4 days by modified propidium iodide monolayer assay; conditions: 96 h; procedure, shortened: as §1
[33] = Cytotoxicity against human 462NL cells after 4 days by modified propidium iodide monolayer assay; conditions: 96 h; procedure, shortened: as §1
[34] = system: MCF7; assay: Cytotoxicity against human MCF7 cells after 4 days by modified propidium iodide monolayer assay; conditions: MCF7, 96 h; procedure, shortened: as §1
[35] = Cytotoxicity against human 486L cells after 4 days by modified propidium iodide monolayer assay; conditions: 96 h; procedure, shortened: as §1
[36] = Cytotoxicity against human 899L cells after 4 days by modified propidium iodide monolayer assay; conditions: 96 h; procedure, shortened: as §1

**Q.** Which results are given for `O=C1NCCc2cc(Br)c(c(Br)c2)Oc2cc(cc(Br)c2O)CCNC(=O)/C(=N/O)C(O)c2cc(Br)c(c(Br)c2)Oc2cc(cc(Br)c2O)C/C1=N\O` (stereo not drawn) [BASTADIN 24]?
**A.** IC50 [1]: 1.7 µg/mL (≈ 1.53 µM); IC70 [1]: 3.61 µg/mL (≈ 3.24 µM); IC90 [1]: 7.68 µg/mL (≈ 6.89 µM); IC50 [2]: 3.66 µg/mL (≈ 3.29 µM); IC70 [2]: 5.72 µg/mL (≈ 5.13 µM); IC90 [2]: 8.94 µg/mL (≈ 8.02 µM); IC50 [3]: 2.42 µg/mL (≈ 2.17 µM); IC70 [3]: 4.38 µg/mL (≈ 3.93 µM); IC90 [3]: 7.9 µg/mL (≈ 7.09 µM); IC50 [4]: 2.64 µg/mL (≈ 2.37 µM); IC70 [4]: 5.42 µg/mL (≈ 4.87 µM); IC90 [4]: 11.1 µg/mL (≈ 10 µM); IC50 [5]: 1.5 µg/mL (≈ 1.35 µM); IC70 [5]: 3.36 µg/mL (≈ 3.02 µM); IC90 [5]: 7.54 µg/mL (≈ 6.77 µM); IC50 [6]: 0.96 µg/mL (≈ 0.862 µM); IC70 [6]: 2.59 µg/mL (≈ 2.32 µM); IC90 [6]: 7.04 µg/mL (≈ 6.32 µM); IC50 [7]: 2.6 µg/mL (≈ 2.33 µM); IC70 [7]: 4.56 µg/mL (≈ 4.09 µM); IC90 [7]: 7.99 µg/mL (≈ 7.17 µM); IC50 [8]: 0.79 µg/mL (≈ 0.709 µM); IC70 [8]: 2.19 µg/mL (≈ 1.97 µM); IC90 [8]: 6.24 µg/mL (≈ 5.6 µM); IC50 [9]: 2.18 µg/mL (≈ 1.96 µM); IC70 [9]: 4.58 µg/mL (≈ 4.11 µM); IC90 [9]: 9.64 µg/mL (≈ 8.65 µM); IC50 [10]: 2.77 µg/mL (≈ 2.49 µM); IC70 [10]: 4.73 µg/mL (≈ 4.25 µM); IC90 [10]: 8.07 µg/mL (≈ 7.24 µM); IC50 [11]: 1.62 µg/mL (≈ 1.45 µM); IC70 [11]: 3.64 µg/mL (≈ 3.27 µM); IC90 [11]: 8.17 µg/mL (≈ 7.33 µM); IC50 [12]: 0.59 µg/mL (≈ 0.53 µM); IC70 [12]: 2.02 µg/mL (≈ 1.81 µM); IC90 [12]: 14.9 µg/mL (≈ 13.4 µM); IC50 [13]: 2.88 µg/mL (≈ 2.59 µM); IC70 [13]: 4.94 µg/mL (≈ 4.43 µM); IC90 [13]: 8.5 µg/mL (≈ 7.63 µM); IC50 [14]: 3.81 µg/mL (≈ 3.42 µM); IC70 [14]: 5.91 µg/mL (≈ 5.31 µM); IC90 [14]: 9.16 µg/mL (≈ 8.22 µM); IC50 [15]: 2.47 µg/mL (≈ 2.22 µM); IC70 [15]: 4.59 µg/mL (≈ 4.12 µM); IC90 [15]: 8.56 µg/mL (≈ 7.68 µM); IC50 [16]: 2.68 µg/mL (≈ 2.41 µM); IC70 [16]: 4.88 µg/mL (≈ 4.38 µM); IC90 [16]: 8.87 µg/mL (≈ 7.96 µM); IC50 [17]: 2.64 µg/mL (≈ 2.37 µM); IC70 [17]: 4.6 µg/mL (≈ 4.13 µM); IC90 [17]: 8.01 µg/mL (≈ 7.19 µM); IC50 [18]: 1.22 µg/mL (≈ 1.1 µM); IC70 [18]: 3.24 µg/mL (≈ 2.91 µM); IC90 [18]: 8.63 µg/mL (≈ 7.75 µM); IC50 [19]: 0.46 µg/mL (≈ 0.413 µM); IC70 [19]: 0.96 µg/mL (≈ 0.862 µM); IC90 [19]: 5.75 µg/mL (≈ 5.16 µM); IC50 [20]: 1.29 µg/mL (≈ 1.16 µM); IC70 [20]: 3.03 µg/mL (≈ 2.72 µM); IC90 [20]: 7.11 µg/mL (≈ 6.38 µM); IC50 [21]: 0.38 µg/mL (≈ 0.341 µM); IC70 [21]: 0.61 µg/mL (≈ 0.548 µM); IC90 [21]: 0.96 µg/mL (≈ 0.862 µM); IC50 [22]: 4.23 µg/mL (≈ 3.8 µM); IC70 [22]: 6.31 µg/mL (≈ 5.66 µM); IC90 [22]: 9.41 µg/mL (≈ 8.45 µM); IC50 [23]: 2.56 µg/mL (≈ 2.3 µM); IC70 [23]: 4.9 µg/mL (≈ 4.4 µM); IC90 [23]: 9.37 µg/mL (≈ 8.41 µM); IC50 [24]: 0.55 µg/mL (≈ 0.494 µM); IC70 [24]: 0.87 µg/mL (≈ 0.781 µM); IC90 [24]: 8.58 µg/mL (≈ 7.7 µM); IC50 [25]: 2 µg/mL (≈ 1.8 µM); IC70 [25]: 3.85 µg/mL (≈ 3.46 µM); IC90 [25]: 7.44 µg/mL (≈ 6.68 µM); IC50 [26]: 1.4 µg/mL (≈ 1.26 µM); IC70 [26]: 3.3 µg/mL (≈ 2.96 µM); IC90 [26]: 7.74 µg/mL (≈ 6.95 µM); IC50 [27]: 4.19 µg/mL (≈ 3.76 µM); IC70 [27]: 6.16 µg/mL (≈ 5.53 µM); IC90 [27]: 9.08 µg/mL (≈ 8.15 µM); IC50 [28]: 3.87 µg/mL (≈ 3.47 µM); IC70 [28]: 5.71 µg/mL (≈ 5.13 µM); IC90 [28]: 8.4 µg/mL (≈ 7.54 µM); IC50 [29]: 4.31 µg/mL (≈ 3.87 µM); IC70 [29]: 6.08 µg/mL (≈ 5.46 µM); IC90 [29]: 8.57 µg/mL (≈ 7.69 µM); IC50 [30]: 0.37 µg/mL (≈ 0.332 µM); IC70 [30]: 0.63 µg/mL (≈ 0.566 µM); IC90 [30]: 1.67 µg/mL (≈ 1.5 µM); IC50 [31]: 2.28 µg/mL (≈ 2.05 µM); IC70 [31]: 4.54 µg/mL (≈ 4.08 µM); IC90 [31]: 9.02 µg/mL (≈ 8.1 µM); IC50 [32]: 1.51 µg/mL (≈ 1.36 µM); IC70 [32]: 3.43 µg/mL (≈ 3.08 µM); IC90 [32]: 7.81 µg/mL (≈ 7.01 µM); IC50 [33]: 1.58 µg/mL (≈ 1.42 µM); IC70 [33]: 3.66 µg/mL (≈ 3.29 µM); IC90 [33]: 8.46 µg/mL (≈ 7.59 µM); IC50 [34]: 1.46 µg/mL (≈ 1.31 µM); IC70 [34]: 3.37 µg/mL (≈ 3.03 µM); IC90 [34]: 7.78 µg/mL (≈ 6.98 µM); IC50 [35]: 6.08 µg/mL (≈ 5.46 µM); IC70 [35]: 11.3 µg/mL (≈ 10.2 µM); IC90 [35]: 21.1 µg/mL (≈ 18.9 µM); IC50 [36]: 3.79 µg/mL (≈ 3.4 µM); IC70 [36]: 5.95 µg/mL (≈ 5.34 µM); IC90 [36]: 9.35 µg/mL (≈ 8.39 µM)
